The source of these data is ChEMBL document CHEMBL4406821, “Novel dual inhibitors targeting CDK4 and VEGFR2 synergistically suppressed cancer progression and angiogenesis” (Eur J Med Chem, 2019).

Molecules are shown by their SMILES. Activity calls are given as the source filed them. The calls are words filed in the database; no cut-off is given here.

Series [1] addresses Ephrin type-A receptor 8 (Homo sapiens) (UniProt P29322). The series is described as follows: Inhibition of recombinant human EPhA8 (615 to 911 residues) at 1 uM using KTFCGTPEYLAPEVRREPRILSEEEQEMFRDFDYIADWC as substrate incubated for 40 mins in presence of [gamma-33P]-ATP by scintillation counting method relative to control.
Series [2] concerns Mast/stem cell growth factor receptor Kit (Homo sapiens), P10721 [V560G]. Description: Inhibition of recombinant human cKIT V560G mutant (544 to end residues) at 1 uM using GGMEDIYFEFMGG as substrate incubated for 40 mins in presence of [gamma-33P]-ATP by scintillation counting method relative to control. A digest of the protocol:
(§1)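 Tested at a single 1 uM in an outsourced commercial kinase-profiling panel, read as percent inhibition. Each value is the mean of two independent experiments.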

Series [3] addresses Beta-adrenergic receptor kinase 1 (Homo sapiens) (UniProt P25098). Description: Inhibition of recombinant human full length GRK2 at 1 uM using casein as substrate incubated for 40 mins in presence of [gamma-33P]-ATP by scintillation counting method relative to control. In outline: as §1
The subject of series [4] is MDA-MB-231. The series is described as follows: Induction of apoptosis in human MDA-MB-231 cells assessed as decrease in Ki67 expression at 20 to 40 nM incubated for 48 hrs by Western blot analysis. Type of series: functional, cell-based. In outline:
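Cells were treated for 48 h, washed three times with PBS, and lysed in RIPA buffer. Immunoblots used anti-Rb, anti-phospho-Rb, anti-Ki67 and anti-Bcl-2 (each 1:1000), with β-actin as loading control.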

Series [5] deals with Serine/threonine-protein kinase PAK 4 (Homo sapiens) (UniProt O96013). Description: Inhibition of recombinant human PAK4 (295 to end residues) at 1 uM using myelin basic protein as substrate incubated for 40 mins in presence of [gamma-33P]-ATP by scintillation counting method relative to control.
For series [6], the target named is Tyrosine-protein kinase BTK (Homo sapiens) (UniProt Q06187). Description: Inhibition of recombinant full length human BTK at 1 uM using LSNLYHQGKFLQT as substrate incubated for 40 mins in presence of [gamma-33P]-ATP by scintillation counting method relative to control. In outline: as §1
The subject of series [7] is Angiopoietin-1 receptor (Homo sapiens), Q02763 [Y897S]. The series is described as follows: Inhibition of recombinant human TIE2 Y897S mutant (771 to end residues) at 1 uM using EFPIYDFLPAKKK as substrate incubated for 40 mins in presence of [gamma-33P]-ATP by scintillation counting method relative to control.
In series [8] the target is CDK6/cyclin D3 (Homo sapiens) (UniProt P30281+Q00534). Description: Inhibition of recombinant human full length CDK6/cyclinD3 at 1 uM using histone H1 as substrate incubated for 40 mins in presence of [gamma-33P]-ATP by scintillation counting method relative to control. Type of series: protein-complex assay.
Series [9] has as its target Serine/threonine-protein kinase tousled-like 1 (Homo sapiens) (UniProt Q9UKI8). The series is described as follows: Inhibition of recombinant human full length TLK1 at 1 uM using casein as substrate incubated for 40 mins in presence of [gamma-33P]-ATP by scintillation counting method relative to control.
Series [10] has as its target Serine/threonine-protein kinase Nek9 (Homo sapiens) (UniProt Q8TD19). Description: Inhibition of recombinant human NEK9 (1 to 324 residues) at 1 uM using myelin basic protein as substrate incubated for 40 mins in presence of [gamma-33P]-ATP by scintillation counting method relative to control.
Series [11] in a line: Toxicity in NOD/SCID BALB/c mouse xenografted with human SiHa cells assessed as toxic effects in liver at 40 mg/kg, po administered for 48 hrs by hematoxylin and eosin staining method. Type of series: organism-based. The following applies: in vivo. On the technique in general: Xenograft models place foreign cells or tissue in a host animal.
Series [12] has as its target Serine/threonine-protein kinase MARK1 (Homo sapiens) (UniProt Q9P0L2). The series is described as follows: Inhibition of recombinant human MARK1 (2 to end residues) at 1 uM using KKKVSRSGLYRSPSMPENLNRPR as substrate incubated for 40 mins in presence of [gamma-33P]-ATP by scintillation counting method relative to control.
Series [13] addresses Tyrosine-protein kinase Fgr (Homo sapiens) (UniProt P09769). The series is described as follows: Inhibition of recombinant human FGR (2 to end residues) at 1 uM using poly(Glu, Tyr) 4:1 as substrate incubated for 40 mins in presence of [gamma-33P]-ATP by scintillation counting method relative to control.
Series [14] deals with Platelet-derived growth factor receptor beta (Homo sapiens) (UniProt P09619). The series is described as follows: Inhibition of recombinant human PDGFRbeta (557 to end residues) at 1 uM using poly(Glu, Tyr) 4:1 as substrate incubated for 40 mins in presence of [gamma-33P]-ATP by scintillation counting method relative to control.
The target of series [15] is Mitogen-activated protein kinase kinase kinase 5 (Homo sapiens) (UniProt Q99683). Description: Inhibition of recombinant human ASK1 (649 to 946 residues) at 1 uM using myelin ba as substrate incubated for 40 mins in presence of [gamma-33P]-ATP by scintillation counting method relative to control. In outline: as §1
Series [16] deals with MDA-MB-231. Description: Induction of cell cycle arrest in human MDA-MB-231 cells assessed as decrease in accumulation in S phase at 20 to 40 nM incubated for 36 hrs by propidium iodide staining based flow cytometry. Type of series: functional. A digest of the protocol: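 Cells were treated with graded concentrations for 36 h, then fixed overnight in 70% ice-cold ethanol at 4°C and resuspended in PBS. Staining used 50 µg/ml PI plus 5 µg/ml RNase at 37°C for 30 min. DNA content was analysed by FACS to give G0/G1, S and G2/M fractions.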

Series [17] addresses Tyrosine-protein kinase Blk (Homo sapiens) (UniProt P51451). Description: Inhibition of recombinant full length human BLK at 1 uM using poly(Glu, Tyr) 4:1 as substrate incubated for 40 mins in presence of [gamma-33P]-ATP by scintillation counting method relative to control. A digest of the protocol:
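Kinase panel profiling at 1 μM performed by Eurofins KinaseProfiler; percent inhibition reported as mean of two independent experiments.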

In series [18] the test system is SiHa. The series is described as follows: Antiproliferative activity against human SiHa cells assessed as reduction in cell viability at 80 nM incubated for 48 hrs by EdU staining based laser scanning confocal microscopy. Format: functional. A digest of the protocol:
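Cells, 5×10^4, were seeded in 24-well plates and treated for 48 h. They were then labeled using an EdU Apollo 488 imaging kit with Hoechst 33342 nuclear stain and imaged by laser scanning confocal microscopy. Percent EdU-positive cells = EdU-positive/Hoechst-stained × 100%.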

The test system of series [19] is SiHa. The series is described as follows: Antitumor activity against human SiHa cells xenografted in NOD/SCID BALB/c mouse assessed as reduction in Ki67 expression at 40 mg/kg, po measured after 21 days by hematoxylin and eosin staining based immunohistochemistry. Type of series: functional, organism-based. In outline: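 Female NOD/SCID Balb/c mice, 6–8 weeks old, received 2×10^6 SiHa cells subcutaneously in the right flank. Once tumors reached 100 mm³, mice were randomized, 5 per group, and gavaged once daily for 21 days. Formalin-fixed, paraffin-embedded tumor sections were stained with Ki67 or CD31 antibody (1:100, 4 °C overnight), then biotin secondary and ABC-peroxidase/DAB, with hematoxylin counterstain.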

Another series concerns HeLa. Description: Induction of apoptosis in human HeLa cells at 40 nM incubated for 48 hrs by annexin V FITC and propidium iodide staining based flow cytometry. Format: functional, cell-based. In outline:
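Cells were treated for 48 h, stained with FITC Annexin V and PI, and analyzed by flow cytometry to count early and late apoptotic cells.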
In general terms: Flow cytometry measures light scatter and fluorescence of single cells or particles in a stream.

Sequence of Mast/stem cell growth factor receptor Kit (Homo sapiens), P10721 [V560G] (P10721 whole entry V560G): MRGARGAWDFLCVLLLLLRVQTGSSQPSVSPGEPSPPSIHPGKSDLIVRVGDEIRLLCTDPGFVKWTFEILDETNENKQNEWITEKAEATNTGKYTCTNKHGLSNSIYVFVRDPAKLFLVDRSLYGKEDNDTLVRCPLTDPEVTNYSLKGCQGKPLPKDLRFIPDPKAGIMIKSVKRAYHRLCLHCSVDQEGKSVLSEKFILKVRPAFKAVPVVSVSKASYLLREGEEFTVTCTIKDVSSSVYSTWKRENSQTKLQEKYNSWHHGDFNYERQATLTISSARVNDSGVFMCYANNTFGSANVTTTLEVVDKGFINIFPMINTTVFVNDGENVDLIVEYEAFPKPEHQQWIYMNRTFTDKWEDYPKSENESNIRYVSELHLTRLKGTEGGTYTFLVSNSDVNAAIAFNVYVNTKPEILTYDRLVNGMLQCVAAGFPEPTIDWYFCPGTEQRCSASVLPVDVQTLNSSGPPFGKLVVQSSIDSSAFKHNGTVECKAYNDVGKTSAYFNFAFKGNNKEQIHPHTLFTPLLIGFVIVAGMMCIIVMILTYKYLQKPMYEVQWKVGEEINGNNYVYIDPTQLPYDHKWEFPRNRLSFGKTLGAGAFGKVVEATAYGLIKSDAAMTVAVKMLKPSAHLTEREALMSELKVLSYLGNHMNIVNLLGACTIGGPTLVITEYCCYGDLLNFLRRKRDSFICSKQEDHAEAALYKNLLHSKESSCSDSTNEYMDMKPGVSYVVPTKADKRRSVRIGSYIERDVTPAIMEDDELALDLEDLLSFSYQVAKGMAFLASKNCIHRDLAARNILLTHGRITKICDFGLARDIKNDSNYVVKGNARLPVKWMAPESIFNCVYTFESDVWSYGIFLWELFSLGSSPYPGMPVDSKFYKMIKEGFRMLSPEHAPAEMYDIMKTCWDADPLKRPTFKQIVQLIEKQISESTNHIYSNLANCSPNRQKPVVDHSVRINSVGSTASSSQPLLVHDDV
Sequence of Tyrosine-protein kinase Blk (Homo sapiens) (P51451 2-505 limits assumed): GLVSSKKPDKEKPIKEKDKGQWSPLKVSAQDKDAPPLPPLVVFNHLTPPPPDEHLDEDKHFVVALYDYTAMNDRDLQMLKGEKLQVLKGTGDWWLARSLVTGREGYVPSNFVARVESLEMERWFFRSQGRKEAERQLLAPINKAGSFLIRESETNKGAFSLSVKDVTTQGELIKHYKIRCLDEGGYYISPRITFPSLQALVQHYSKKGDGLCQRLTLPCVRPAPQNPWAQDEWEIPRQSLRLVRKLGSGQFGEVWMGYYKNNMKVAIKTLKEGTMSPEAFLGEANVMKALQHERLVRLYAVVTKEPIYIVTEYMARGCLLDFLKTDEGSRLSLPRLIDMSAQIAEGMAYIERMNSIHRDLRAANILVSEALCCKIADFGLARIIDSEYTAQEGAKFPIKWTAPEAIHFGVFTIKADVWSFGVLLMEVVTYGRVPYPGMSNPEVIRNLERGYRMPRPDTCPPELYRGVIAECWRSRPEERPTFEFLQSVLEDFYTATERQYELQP
Sequence of Tyrosine-protein kinase Fgr (Homo sapiens) (P09769 2-529 limits assumed): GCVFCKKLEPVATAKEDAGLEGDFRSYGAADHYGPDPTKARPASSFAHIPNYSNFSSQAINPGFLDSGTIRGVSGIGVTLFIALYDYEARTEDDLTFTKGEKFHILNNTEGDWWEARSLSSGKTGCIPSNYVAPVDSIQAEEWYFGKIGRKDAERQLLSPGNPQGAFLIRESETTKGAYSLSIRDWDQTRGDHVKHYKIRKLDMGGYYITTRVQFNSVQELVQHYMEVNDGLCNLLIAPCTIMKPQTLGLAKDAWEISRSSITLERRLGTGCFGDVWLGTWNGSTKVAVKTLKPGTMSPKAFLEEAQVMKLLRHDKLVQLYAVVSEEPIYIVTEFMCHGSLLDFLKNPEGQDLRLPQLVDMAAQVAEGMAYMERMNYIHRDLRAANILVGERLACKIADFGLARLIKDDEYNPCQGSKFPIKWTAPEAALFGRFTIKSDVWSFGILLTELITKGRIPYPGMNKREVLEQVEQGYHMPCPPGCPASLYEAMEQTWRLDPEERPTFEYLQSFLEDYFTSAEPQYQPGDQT
Sequence of Ephrin type-A receptor 8 (Homo sapiens) (P29322 whole entry, the tested form may be a part): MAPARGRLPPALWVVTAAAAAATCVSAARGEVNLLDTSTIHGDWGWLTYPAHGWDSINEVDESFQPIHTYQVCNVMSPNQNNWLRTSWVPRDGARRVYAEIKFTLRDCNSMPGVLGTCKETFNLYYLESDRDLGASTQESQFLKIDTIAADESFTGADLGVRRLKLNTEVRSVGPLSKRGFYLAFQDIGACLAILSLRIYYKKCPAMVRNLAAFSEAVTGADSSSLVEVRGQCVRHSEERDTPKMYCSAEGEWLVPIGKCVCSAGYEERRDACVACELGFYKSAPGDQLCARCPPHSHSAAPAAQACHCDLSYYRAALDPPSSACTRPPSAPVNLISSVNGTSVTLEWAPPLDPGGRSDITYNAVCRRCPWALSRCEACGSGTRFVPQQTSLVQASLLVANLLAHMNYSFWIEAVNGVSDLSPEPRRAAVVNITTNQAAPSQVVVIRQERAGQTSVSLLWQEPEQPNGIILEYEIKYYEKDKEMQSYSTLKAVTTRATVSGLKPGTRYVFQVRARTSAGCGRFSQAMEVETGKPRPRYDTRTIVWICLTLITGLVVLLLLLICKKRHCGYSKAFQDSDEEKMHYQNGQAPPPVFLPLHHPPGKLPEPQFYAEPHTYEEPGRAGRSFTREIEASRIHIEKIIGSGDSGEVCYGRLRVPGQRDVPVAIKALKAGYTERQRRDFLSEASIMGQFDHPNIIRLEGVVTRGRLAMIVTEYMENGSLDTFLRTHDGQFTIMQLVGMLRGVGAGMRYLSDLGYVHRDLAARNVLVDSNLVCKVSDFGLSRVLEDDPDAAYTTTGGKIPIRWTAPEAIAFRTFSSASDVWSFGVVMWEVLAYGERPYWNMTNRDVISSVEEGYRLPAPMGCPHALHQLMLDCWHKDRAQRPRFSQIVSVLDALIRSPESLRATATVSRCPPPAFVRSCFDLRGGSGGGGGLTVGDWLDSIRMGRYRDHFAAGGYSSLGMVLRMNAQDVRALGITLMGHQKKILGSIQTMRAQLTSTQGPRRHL
Sequence of Platelet-derived growth factor receptor beta (Homo sapiens) (P09619 whole entry, the tested form may be a part): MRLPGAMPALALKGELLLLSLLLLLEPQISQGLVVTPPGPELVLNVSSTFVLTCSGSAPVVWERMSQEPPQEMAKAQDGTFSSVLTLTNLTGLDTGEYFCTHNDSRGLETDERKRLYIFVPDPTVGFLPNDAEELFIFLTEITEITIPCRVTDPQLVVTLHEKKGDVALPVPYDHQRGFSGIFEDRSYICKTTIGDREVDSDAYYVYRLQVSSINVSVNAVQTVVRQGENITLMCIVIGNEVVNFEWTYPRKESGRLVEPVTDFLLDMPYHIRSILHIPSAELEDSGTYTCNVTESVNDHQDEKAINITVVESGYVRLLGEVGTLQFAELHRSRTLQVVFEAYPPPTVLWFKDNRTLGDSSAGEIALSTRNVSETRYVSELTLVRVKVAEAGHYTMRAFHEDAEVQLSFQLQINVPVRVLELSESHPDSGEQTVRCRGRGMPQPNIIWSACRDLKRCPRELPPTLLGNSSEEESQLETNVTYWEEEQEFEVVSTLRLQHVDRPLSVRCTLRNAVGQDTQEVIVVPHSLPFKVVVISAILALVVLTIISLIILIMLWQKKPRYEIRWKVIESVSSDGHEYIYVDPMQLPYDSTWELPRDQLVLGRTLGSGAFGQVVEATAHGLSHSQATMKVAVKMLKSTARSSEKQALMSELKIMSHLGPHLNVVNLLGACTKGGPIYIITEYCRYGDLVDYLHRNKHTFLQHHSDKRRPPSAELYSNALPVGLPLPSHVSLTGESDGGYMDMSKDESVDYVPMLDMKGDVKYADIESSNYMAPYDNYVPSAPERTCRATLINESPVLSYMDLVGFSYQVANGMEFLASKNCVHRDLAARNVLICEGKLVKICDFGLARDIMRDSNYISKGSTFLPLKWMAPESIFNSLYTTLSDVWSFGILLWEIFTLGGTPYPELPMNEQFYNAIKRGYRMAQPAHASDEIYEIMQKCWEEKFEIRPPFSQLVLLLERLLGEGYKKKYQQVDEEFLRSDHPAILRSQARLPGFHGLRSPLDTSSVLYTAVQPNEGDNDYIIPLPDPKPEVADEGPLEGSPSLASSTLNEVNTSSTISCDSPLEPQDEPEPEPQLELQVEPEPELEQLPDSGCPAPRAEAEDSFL
Sequence of Serine/threonine-protein kinase MARK1 (Homo sapiens) (Q9P0L2 whole entry, looked up): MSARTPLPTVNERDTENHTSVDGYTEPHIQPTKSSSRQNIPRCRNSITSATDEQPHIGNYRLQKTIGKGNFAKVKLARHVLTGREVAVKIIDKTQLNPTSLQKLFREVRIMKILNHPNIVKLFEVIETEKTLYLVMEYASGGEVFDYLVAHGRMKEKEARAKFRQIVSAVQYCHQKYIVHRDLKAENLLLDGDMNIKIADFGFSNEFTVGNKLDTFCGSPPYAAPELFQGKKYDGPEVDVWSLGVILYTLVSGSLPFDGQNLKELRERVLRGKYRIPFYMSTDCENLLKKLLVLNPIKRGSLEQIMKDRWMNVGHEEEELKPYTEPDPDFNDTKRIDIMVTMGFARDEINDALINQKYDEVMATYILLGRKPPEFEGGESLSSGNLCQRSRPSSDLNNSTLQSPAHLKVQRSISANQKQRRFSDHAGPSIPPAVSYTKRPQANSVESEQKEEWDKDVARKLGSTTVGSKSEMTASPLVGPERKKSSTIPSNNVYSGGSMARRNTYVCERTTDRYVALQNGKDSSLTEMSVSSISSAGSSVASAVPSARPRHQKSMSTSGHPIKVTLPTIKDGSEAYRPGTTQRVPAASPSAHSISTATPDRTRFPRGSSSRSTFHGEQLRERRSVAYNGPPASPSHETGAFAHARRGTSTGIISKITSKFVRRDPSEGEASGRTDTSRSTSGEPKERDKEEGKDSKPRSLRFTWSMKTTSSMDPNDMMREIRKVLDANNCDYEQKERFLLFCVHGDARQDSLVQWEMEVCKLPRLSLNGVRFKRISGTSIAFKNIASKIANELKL

As to `Cc1ccc(NC(=O)C2(C(=O)Nc3ccc(Nc4ncc(F)c(-c5cc(F)c6nc(C)n(C(C)C)c6c5)n4)cc3)CC2)cc1`, the inhibition in series [1] is 15%; in series [2] it was 73%; in series [3], 0%; in series [5] it was 50%; in series [6], 0%; in series [7], 51%. In addition, the inhibition in series [8] was 94%; in series [9], 31%; in [10], 71%; in series [12], 74%; in series [13] it was 55%; in [14], 6%. For the same compound, the inhibition in series [15] was determined as 0%; in series [17] it was 39%. The outcome with MDA-MB-231 [4] and in the series with MDA-MB-231 [16] was Active. Besides, the Activity entry in series [11] is reported as “Non-Toxic”.

In the case of `COc1cc2nccc(Oc3ccc(NC(=O)C4(C(=O)Nc5ccc(F)cc5)CC4)cc3)c2cc1OC` [CABOZANTINIB], the inhibition entry in the series on SiHa [18] and in the series with SiHa [19] was “Active” in each case. The outcome in the series on HeLa was Active.

The inhibition is the percentage by which the read-out fell short of the control.
